# Tested on: Fibroblast
# Assay: Multiplex assay against human fibroblast
# Format: toxicity, cell-based
# Method in brief: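 Cells stained live at seeding with Hoechst33342, BioTracker Green Microtubule Cytoskeleton Dye, MitoTracker Red and Annexin V Alexa Fluor 680 were imaged on a CQ1 microscope at 37°C and 5% CO2 after compound addition. Their classification by CellPathfinder machine-learning gating ran from Hoechst high-intensity objects versus normal cells, to healthy, pyknosed or fragmented nuclei among normal cells, to mitotic or apoptotic among pyknosed cells. Tubulin, mitochondrial-mass and membrane-permeability phenotypes are per cents of healthy-nucleus cells.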
# [1] = 12 h, 1 µM, compound concentration 1 uM, replicate 1
# [2] = 12 h, 1 µM, compound concentration 1 uM, replicate 2
# [3] = 12 h, 10 µM, compound concentration 10 uM, replicate 1
# [4] = 12 h, 10 µM, compound concentration 10 uM, replicate 2
# [5] = 24 h, 1 µM, compound concentration 1 uM, replicate 1
# [6] = 24 h, 1 µM, compound concentration 1 uM, replicate 2
# [7] = 24 h, 10 µM, compound concentration 10 uM, replicate 1
# [8] = 24 h, 10 µM, compound concentration 10 uM, replicate 2
# [9] = 48 h, 1 µM, compound concentration 1 uM, replicate 1
# [10] = 48 h, 1 µM, compound concentration 1 uM, replicate 2
# [11] = 48 h, 10 µM, compound concentration 10 uM, replicate 1
# [12] = 48 h, 10 µM, compound concentration 10 uM, replicate 2
compound,measurement,setting,value
CCCOc1ccc2[nH]cc(C3=CCNCC3)c2n1.Cl,Population Apoptotic (%),[1],42%
same,Population Fragmented Nuclei (%),[1],13%
same,Population Healthy Nuclei (%),[1],71%
same,Population Hoechst High Intensity Objects (%),[1],2%
same,Population Membrane Permeable-Phenotype (%),[1],0%
same,Population Mitochondria Different-Phenotype (%),[1],6%
same,Population Mitotic Cells (%),[1],57%
same,Population Normal (%),[1],97%
same,Population Pyknosed Nuclei (%),[1],15%
same,Population Tubulin-Different-Phenotype (%),[1],27%
same,Total Cell Count,[1],143
same,Population Apoptotic (%),[2],48%
same,Population Fragmented Nuclei (%),[2],25%
same,Population Healthy Nuclei (%),[2],52%
same,Population Hoechst High Intensity Objects (%),[2],0%
same,Population Membrane Permeable-Phenotype (%),[2],8%
same,Population Mitochondria Different-Phenotype (%),[2],2%
same,Population Mitotic Cells (%),[2],51%
same,Population Normal (%),[2],99%
same,Population Pyknosed Nuclei (%),[2],21%
same,Population Tubulin-Different-Phenotype (%),[2],47%
same,Total Cell Count,[2],137
same,Population Apoptotic (%),[3],70%
same,Population Fragmented Nuclei (%),[3],16%
same,Population Healthy Nuclei (%),[3],70%
same,Population Hoechst High Intensity Objects (%),[3],4%
same,Population Membrane Permeable-Phenotype (%),[3],0%
same,Population Mitochondria Different-Phenotype (%),[3],12%
same,Population Mitotic Cells (%),[3],29%
same,Population Normal (%),[3],95%
same,Population Pyknosed Nuclei (%),[3],13%
same,Population Tubulin-Different-Phenotype (%),[3],41%
same,Total Cell Count,[3],133
same,Population Apoptotic (%),[4],40%
same,Population Fragmented Nuclei (%),[4],31%
same,Population Healthy Nuclei (%),[4],48%
same,Population Hoechst High Intensity Objects (%),[4],2%
same,Population Membrane Permeable-Phenotype (%),[4],1%
same,Population Mitochondria Different-Phenotype (%),[4],10%
same,Population Mitotic Cells (%),[4],60%
same,Population Normal (%),[4],97%
same,Population Pyknosed Nuclei (%),[4],20%
same,Population Tubulin-Different-Phenotype (%),[4],59%
same,Total Cell Count,[4],125
same,Population Apoptotic (%),[5],57%
same,Population Fragmented Nuclei (%),[5],14%
same,Population Healthy Nuclei (%),[5],76%
same,Population Hoechst High Intensity Objects (%),[5],2%
same,Population Membrane Permeable-Phenotype (%),[5],0%
same,Population Mitochondria Different-Phenotype (%),[5],6%
same,Population Mitotic Cells (%),[5],42%
same,Population Normal (%),[5],97%
same,Population Pyknosed Nuclei (%),[5],9%
same,Population Tubulin-Different-Phenotype (%),[5],20%
same,Total Cell Count,[5],155
same,Population Apoptotic (%),[6],38%
same,Population Fragmented Nuclei (%),[6],28%
same,Population Healthy Nuclei (%),[6],52%
same,Population Hoechst High Intensity Objects (%),[6],0%
same,Population Membrane Permeable-Phenotype (%),[6],5%
same,Population Mitochondria Different-Phenotype (%),[6],5%
same,Population Mitotic Cells (%),[6],61%
same,Population Normal (%),[6],100%
same,Population Pyknosed Nuclei (%),[6],18%
same,Population Tubulin-Different-Phenotype (%),[6],40%
same,Total Cell Count,[6],140
same,Population Apoptotic (%),[7],61%
same,Population Fragmented Nuclei (%),[7],23%
same,Population Healthy Nuclei (%),[7],64%
same,Population Hoechst High Intensity Objects (%),[7],1%
same,Population Membrane Permeable-Phenotype (%),[7],0%
same,Population Mitochondria Different-Phenotype (%),[7],12%
same,Population Mitotic Cells (%),[7],38%
same,Population Normal (%),[7],98%
same,Population Pyknosed Nuclei (%),[7],11%
same,Population Tubulin-Different-Phenotype (%),[7],36%
same,Total Cell Count,[7],159
same,Population Apoptotic (%),[8],50%
same,Population Fragmented Nuclei (%),[8],20%
same,Population Healthy Nuclei (%),[8],68%
same,Population Hoechst High Intensity Objects (%),[8],2%
same,Population Membrane Permeable-Phenotype (%),[8],4%
same,Population Mitochondria Different-Phenotype (%),[8],8%
same,Population Mitotic Cells (%),[8],50%
same,Population Normal (%),[8],97%
same,Population Tubulin-Different-Phenotype (%),[8],61%
same,Total Cell Count,[8],107
same,Population Apoptotic (%),[9],69%
same,Population Fragmented Nuclei (%),[9],17%
same,Population Healthy Nuclei (%),[9],74%
same,Population Hoechst High Intensity Objects (%),[9],2%
same,Population Membrane Permeable-Phenotype (%),[9],0%
same,Population Mitochondria Different-Phenotype (%),[9],5%
same,Population Mitotic Cells (%),[9],30%
same,Population Normal (%),[9],97%
same,Population Pyknosed Nuclei (%),[9],8%
same,Population Tubulin-Different-Phenotype (%),[9],23%
same,Total Cell Count,[9],162
same,Population Apoptotic (%),[10],64%
same,Population Fragmented Nuclei (%),[10],36%
same,Population Healthy Nuclei (%),[10],53%
same,Population Hoechst High Intensity Objects (%),[10],4%
same,Population Membrane Permeable-Phenotype (%),[10],5%
same,Population Mitochondria Different-Phenotype (%),[10],2%
same,Population Mitotic Cells (%),[10],35%
same,Population Normal (%),[10],95%
same,Population Pyknosed Nuclei (%),[10],9%
same,Population Tubulin-Different-Phenotype (%),[10],40%
same,Total Cell Count,[10],147
same,Population Apoptotic (%),[11],73%
same,Population Fragmented Nuclei (%),[11],21%
same,Population Healthy Nuclei (%),[11],65%
same,Population Hoechst High Intensity Objects (%),[11],2%
same,Population Membrane Permeable-Phenotype (%),[11],0%
same,Population Mitochondria Different-Phenotype (%),[11],9%
same,Population Mitotic Cells (%),[11],26%
same,Population Normal (%),[11],97%
same,Population Pyknosed Nuclei (%),[11],13%
same,Population Tubulin-Different-Phenotype (%),[11],45%
same,Total Cell Count,[11],150
same,Population Apoptotic (%),[12],60%
same,Population Fragmented Nuclei (%),[12],32%
same,Population Healthy Nuclei (%),[12],62%
same,Population Hoechst High Intensity Objects (%),[12],5%
same,Population Membrane Permeable-Phenotype (%),[12],4%
same,Population Mitochondria Different-Phenotype (%),[12],13%
same,Population Mitotic Cells (%),[12],40%
same,Population Normal (%),[12],94%
same,Population Pyknosed Nuclei (%),[12],4%
same,Population Tubulin-Different-Phenotype (%),[12],44%
same,Total Cell Count,[12],116
